Measured values taken from ChEMBL document CHEMBL1629689, “Cross-resistance to nitro drugs and implications for treatment of human African trypanosomiasis” (Antimicrob Agents Chemother, 2010).
≈ marks a conversion by molar mass, not a printed value. Calls of active or inactive are those of the source. The rule behind the calls is not given here.

Legend:
Trypanosoma brucei [1] = test: Selectivity ratio of EC50 for Trypanosoma brucei NfxR2 to EC50 for Trypanosoma brucei; format: functional
In short: (§1)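 Resistance factor taken as EC50 for resistant cells divided by EC50 for wild-type S427 bloodstream T. brucei, both from the same in vitro growth-inhibition assay. EC50 values come from at least three independent experiments.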

Trypanosoma brucei [2] = test: Antimicrobial activity against Trypanosoma brucei NfxR2; format: functional, organism-based
In short: (§2)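 T. brucei bloodstream-form single-marker S427 (wild type) and cloned nifurtimox-resistant lines, cultured at 37°C in HMI9-T with 2.5 µg/ml G418. Growth inhibition measured, data corrected for background cell density and expressed as % of untreated cells. EC50 from a two-parameter fit with slope factor. At least three independent experiments; weighted means ± weighted SD.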

Trypanosoma brucei [3] = test: Antimicrobial activity against Trypanosoma brucei; format: functional, organism-based; in short: as §2
Trypanosoma brucei [4] = test: Selectivity ratio of EC50 for Trypanosoma brucei NfxR1 to EC50 for Trypanosoma brucei; format: functional; in short: as §1
Trypanosoma brucei [5] = test: Antimicrobial activity against Trypanosoma brucei NfxR1; format: functional, organism-based; in short: as §2
Blood [6] = test: Metabolic stability in blood of NMRI mouse assessed as accumulation of sulfone metabolite at 200 mg/kg, po measured after 8 hrs; conditions: in vivo
Trypanosoma brucei [7] = test: Antimicrobial activity against wild type Trypanosoma brucei infected in dosed NMRI administered QD for 3 days measured on day 6 by neubuaer hemocytometry
[8] = Fraction unbound in plasma of NMRI mouse at 200 mg/kg, po; format: ADME, organism-based; parameters: dose 200 mg/kg, route oral
Blood [9] = test: Metabolic stability in blood of NMRI mouse assessed as accumulation of sulfoxide metabolite at 200 mg/kg, po measured after 2 hrs; format: ADME, organism-based; parameters: dose 200 mg/kg, route oral; conditions: in vivo
In short: (§3)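 Single oral dose of 200 mg/kg to NMRI mice, vehicle 10% DMSO in peanut oil. Tail-vein blood (10 µl) taken into water at 0.25, 0.5, 1, 2, 4, 6 and 8 h. Samples extracted by acetonitrile protein precipitation with internal standard. Parent and sulfoxide and sulfone metabolites measured by UPLC-MS/MS (positive ESI, MRM). Triplicate measurements.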

Trypanosoma brucei [10] = test: Antimicrobial activity against Trypanosoma brucei NfxR1 infected in mouse assessed as decrease in parasitemia level at 200 mg/kg, QD for 3 days measured on day 60 by neubuaer hemocytometry
Trypanosoma brucei [11] = test: Antimicrobial activity against Trypanosoma brucei NfxR1 infected in dosed NMRI administered QD for 3 days measured on day 6 by neubuaer hemocytometry
Trypanosoma brucei [12] = test: Antimicrobial activity against Trypanosoma brucei wild type
[13] = Cmax in NMRI mouse at 200 mg/kg, po after 15 mins; format: ADME, organism-based; parameters: dose 200 mg/kg, route oral; conditions: in vivo; in short: as §3
Trypanosoma brucei [14] = test: Antimicrobial activity against wild type Trypanosoma brucei infected NMRI assessed as cure rate at 50 mg/kg, QD for 3 days measured on day 6 by neubuaer hemocytometry
Trypanosoma brucei [15] = conditions: NfxR1, 100 mg/kg
Trypanosoma brucei [16] = test: animal or person; conditions: in Mus musculus, ip, 96 h
[17] = test system: Trypanosoma brucei gambiense; test: Antimicrobial activity against Trypanosoma brucei gambiense
Trypanosoma brucei [18] = test: Antimicrobial activity against Trypanosoma brucei wild type; remark: listed apart in the source

Row | Structure (SMILES) | Ratio EC50 (Trypanosoma brucei [1]) | EC50 (Trypanosoma brucei [2]) | EC50 (Trypanosoma brucei [3]) | Ratio EC50 (Trypanosoma brucei [4]) | EC50 (Trypanosoma brucei [5]) | also measured
1 | O=C(Cn1ccnc1[N+](=O)[O-])NCc1ccccc1 [BENZNIDAZOLE] | 5 | 155 µM | 30 µM | 5 | 154 µM | –
2 | NCCCC(N)(C(=O)O)C(F)F (configuration not stated) [EFLORNITHINE] | 1 | 11.5 µM | 16.4 µM | 1 | 11.9 µM | –
3 | Cn1c([N+](=O)[O-])cnc1COc1ccc(S(C)(=O)=O)cc1 [FEXINIDAZOLE SULFONE] | 15 | 9.5 µM | 0.62 µM | 15 | 9.6 µM | Stability (Blood [6]): 55000 ng/mL
4 | Cn1c([N+](=O)[O-])cnc1COc1ccc([S+](C)[O-])cc1 (configuration not stated) [FEXINIDAZOLE SULFOXIDE] | 15 | 21 µM | 1.4 µM | 13 | 18.4 µM | –
5 | CSc1ccc(OCc2ncc([N+](=O)[O-])n2C)cc1 [FEXINIDAZOLE] | – | – | – | – | – | ED50 (Trypanosoma brucei [7]): 21 mg/kg; fraction unbound [8]: 0.147; Stability (Blood [9]): 40000 ng/mL; inhibition (Trypanosoma brucei [10]): inactive; ED50 (Trypanosoma brucei [11]): 171 mg/kg; MIC (Trypanosoma brucei [12]): 17.7 µM (≈ 4.94 µg/mL); Cmax [13]: 961 ng/mL; Activity (Trypanosoma brucei [14]): 100%
6 | Cc1ncc([N+](=O)[O-])n1CCO [METRONIDAZOLE] | – | > 500 µM | > 500 µM | – | > 500 µM | –
7 | CC1CS(=O)(=O)CCN1/N=C/c1ccc([N+](=O)[O-])o1 (configuration not stated) [NIFURTIMOX] | – | – | – | – | – | inhibition (Trypanosoma brucei [15]): inactive; ED50 (Trypanosoma brucei [16]): 36.7 mg/kg; ED99 (Trypanosoma brucei [16]): 128 mg/kg; EC50 [17]: 0.26 µM; MIC (Trypanosoma brucei [18]): 15.2 µM (≈ 4.37 µg/mL)
8 | NC(=O)N/N=C/c1ccc([N+](=O)[O-])o1 [NITROFURAZONE] | 12 | 3.7 µM | 0.31 µM | 12 | 3.7 µM | –
9 | N=C(N)c1ccc(OCCCCCOc2ccc(C(=N)N)cc2)cc1 [PENTAMIDINE] | 2 | 0.0017 µM | 0.00095 µM | 3 | 0.0026 µM | –
10 | O=[N+]([O-])c1cn2c(n1)OC[C@@H](OCc1ccc(OC(F)(F)F)cc1)C2 [PRETOMANID] | 1 | 30.8 µM | 37.8 µM | 1 | 30.5 µM | –
11 | NC(=O)c1cc(N2CC2)c([N+](=O)[O-])cc1[N+](=O)[O-] [TRETAZICAR] | 19 | 10.2 µM | 0.54 µM | 15 | 8 µM | –
